Laboratory results as given in ChEMBL document CHEMBL4261627, “Design, synthesis and anti-melanogenic effect of cinnamamide derivatives” (Bioorg Med Chem, 2018).

Columns and labels:
[1] = Antioxidant activity assessed as DPPH-radical scavenging activity at 1 mM incubated for 30 mins under dark condition; type: functional
Summary of the method: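 DPPH (0.2 mM in methanol, 180 µL) was mixed with 20 µL of compound from a 10 mM DMSO stock, giving 1 mM final. The mix was kept in the dark for 30 min and read at 517 nm, with L-ascorbic acid as reference. % scavenging = (Ac−As)/Ac × 100 against untreated control. Triplicate, mean ± SD.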

[2] = molecular target: T1, Tyrosinase (Mus musculus) (UniProt P11344); conditions: 400 uM
T1 sequence (whole entry): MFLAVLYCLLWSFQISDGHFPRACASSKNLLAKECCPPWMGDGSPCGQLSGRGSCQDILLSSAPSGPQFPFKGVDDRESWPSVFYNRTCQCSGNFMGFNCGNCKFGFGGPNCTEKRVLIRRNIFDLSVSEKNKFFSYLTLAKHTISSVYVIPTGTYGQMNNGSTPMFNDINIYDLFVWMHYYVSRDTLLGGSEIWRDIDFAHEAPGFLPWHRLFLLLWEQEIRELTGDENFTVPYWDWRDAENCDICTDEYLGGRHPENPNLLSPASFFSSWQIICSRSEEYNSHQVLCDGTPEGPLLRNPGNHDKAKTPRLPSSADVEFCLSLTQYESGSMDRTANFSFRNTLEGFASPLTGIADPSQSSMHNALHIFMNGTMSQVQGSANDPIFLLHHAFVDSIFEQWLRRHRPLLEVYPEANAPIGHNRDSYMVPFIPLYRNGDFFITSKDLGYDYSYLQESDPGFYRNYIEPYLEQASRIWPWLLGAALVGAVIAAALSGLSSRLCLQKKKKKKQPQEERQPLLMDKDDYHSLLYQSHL

[3] = system: B16-F10; experiment: Cytotoxicity against mouse B16F10 cells up to 25 uM after 24 hrs by WST8 assay; type: cell-based; conditions: b16-f10, 24 h
Summary of the method: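 B16F10 cells (from DMEM/10% FBS culture) were seeded at 1x10^4 cells/well and held 24 h at 37 °C, 5% CO2. Compound (0, 5, 10, 25 µM) was added for a further 24 h. WST-8 reagent was then applied for 30 min to 2 h at 37 °C and OD read at 450 nm. Viability expressed as % of control; triplicate.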

[4] = molecular target: T1, Tyrosinase (Mus musculus); experiment: Inhibition of tyrosinase in alpha-MSH stimulated mouse B16F10 cells at 10 uM using L-dopa as substrate pretreated for 24 hrs followed by substrate addition and measured after 30 mins
Summary of the method: (§1)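 Cells were lysed in pH 6.8 phosphate buffer with 0.1 mM PMSF and 1% Triton X-100, frozen at −80 °C, and spun. Supernatant (80 µL) was incubated with 20 µL of 10 mM L-dopa at 37 °C for 30 min and read at 500 nm. Triplicate.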

[5] = system: B16-F10; experiment: Antimelanogenic activity in mouse B16F10 cells assessed as inhibition of alpha-MSH-stimulated melanin synthesis at 25 uM measured after 24 hrs; type: functional; conditions: B16-F10, 24 h
Summary of the method: (§2)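 B16F10 cells were seeded at 5x10^4 cells/well and grown 24 h at 37 °C in 5% CO2. […] After PBS washes, melanin was dissolved in 1 N NaOH and read as absorbance at 405 nm. Triplicate, mean ± SEM.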

[6] = system: B16-F10; experiment: Antimelanogenic activity in mouse B16F10 cells assessed as inhibition of alpha-MSH-stimulated melanin synthesis at 10 uM measured after 24 hrs; type: functional, cell-based; summary of the method: as §2
[7] = molecular target: T1, Tyrosinase (Mus musculus); experiment: Inhibition of tyrosinase in alpha-MSH stimulated mouse B16F10 cells using L-dopa as substrate pretreated for 24 hrs followed by substrate addition and measured after 30 mins; summary of the method: as §1

SMILES | inhibition [1] [%] | inhibition at 25 µM [5] [%] | other results
O=C(/C=C/c1ccc(O)cc1)N1CCCCC1 | 0.91 | – | –
OC[C@H]1O[C@@H](Oc2ccc(O)cc2)[C@H](O)[C@@H](O)[C@@H]1O | – | – | inhibition [2]: 51.7%
O=C(/C=C/c1ccc(O)c(O)c1)N1CCCCC1 | 82.8 | – | –
COc1ccc(/C=C/C(=O)N2CCCCC2)cc1O | 37.6 | – | –
COc1ccc(/C=C/C(=O)N2CCCC2)cc1O | 34.2 | – | –
COc1cc(/C=C/C(=O)N2CCCC2)ccc1O | 82.1 | – | –
O=C(/C=C/c1ccc(O)cc1O)N1CCCCC1 | 30.7 | 61.8 | Activity [3]: Non-Toxic; inhibition [4]: 23.3%; inhibition [6]: Dose-dependent effect
O=C(/C=C/c1ccc(O)cc1)N1CCCC1 | 3.51 | – | –
O=C(/C=C/c1ccc(O)cc1O)N1CCCC1 | 22.3 | 78.3 | Activity [3]: Non-Toxic; inhibition [7]: Dose-dependent effect; inhibition [4]: 38.3%; inhibition [6]: Dose-dependent effect
COc1cc(/C=C/C(=O)N2CCCCC2)ccc1O | 80.7 | 72.7 | Activity [3]: Non-Toxic; inhibition [7]: Dose-dependent effect; inhibition [4]: 44%; inhibition [6]: Dose-dependent effect
O=C1O[C@H]([C@@H](O)CO)C(O)=C1O | 84.6 | – | –
O=c1cc(CO)occ1O [KOJIC ACID] | – | 37.6 | –
O=C(/C=C/c1ccc(O)c(O)c1)N1CCCC1 | 83.2 | – | –
